# b-catenin transl: beta-catenin nuclear translocation modulation | HeLa beta-catenin nuclear translocation, immunofluorescence imaging | nuclear translocation activity, % at 5 µM | 0.3% of 190,000 active | AID 1665;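 active = nuclear translocation activity above 50% at 5 µM, with a well cell count of 50 or more; inconclusive = wells under 50 cells across six images, flagged as toxic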;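 also: per-cell ratio of nuclear to cytoplasmic median beta-catenin stain intensity; plate controls were DMSO negative control for no effect and GSK-3 inhibitor IX positive control for full effect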
#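 Assay system: human HeLa cells, native beta-catenin; doses: 5 µM primary, 0.02–20 µM confirmation; incubation: compound treatment 24 h, 37°C, 5% CO2; technique: fluorescence imaging of beta-catenin antibody stain plus DAPI; measure: % activation, nuclear-to-cytoplasmic median beta-catenin signal ratio per cell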
# Insulin prom up: MIN6 insulin promoter up-regulation. MIN6 insulin promoter-GFP reporter, high-content imaging; hits give high values. z-score at 5 µM. 0.3% of 190,000 active;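 active = z-score above 3 at 5 µM with at least 500 cells counted in the well; inconclusive = wells under 500 cells, flagged as cytotoxic or low count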
# Autophagy HCS: autophagy modulation, high-content screen; MEF GFP-LC3 puncta imaging; test concentration mostly 10 µM; calls only at 10 µM (by protocol); 0.98% of 190,000 active;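 active = percentage of spot-positive cells more than 3 SD above its plate mean, without a fluorescence outlier flag or 80% toxicity; inconclusive = no clear call, values can overlap the other calls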;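 also: spot-positive cell cutoff set from DMSO-treated cells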
# Dynein transport: dynein cargo transport inhibition; 3617.4 mouse cells, GR-EGFP nuclear translocation imaging; test concentration mostly 20 µM; stimulated with dexamethasone, 1 µM; hits give low values; z-score, hits read low; 0.47% of 220,000 active;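 active = plate z-score of nuclear minus cytoplasmic receptor signal below a set negative limit, without overly bright fluorescence or cell loss, cut at about -3.5 in these data, passing the limit was not always enough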;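 also: z-score of nuclear minus cytoplasmic ring GR-EGFP intensity difference per well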
#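 medium = tetracycline-free induction medium containing charcoal-stripped FBS | also added = 1.0 µM final dexamethasone stimulus | schedule = 48 h induction, 1 h compound, 30 min dex at 37 °C | technique = fixed, Hoechst-stained cells imaged at 10x for EGFP | measure = GR-EGFP nuclear translocation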
# MT stabilize HCS: microtubule stabilizers in HeLa cells; HeLa tubulin immunostaining HCS, 24 h; share of cells brighter than vehicle mean+2SD; % tubulin-high responders, % at 10 µM; 0.83% of 200,000 active;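 active = plate Z-score above 3 for both tubulin-high and condensed-nucleus cell shares, with cell loss under 80%, at 10 µM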;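 also: anti alpha tubulin signal scored within the nucleus-defined area of each cell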
# Active calls of the source: *; i = inactive; ? = inconclusive; / = no result shown; + = active, no number. Sampled rows, rich in hits. Any-hit rate of the full collection: about 2.3%.
SMILES,b-catenin transl,Insulin prom up,Autophagy HCS,Dynein transport,MT stabilize HCS
Nc1cc(-c2ccc(Br)cc2)nn1Cc1ccccc1,1,-0.53,i,-0.065,2
Nc1c(N=Nc2ccccc2F)c(=O)[nH]n1-c1ccccc1,/,/,i,0.072,2
CCOC(=O)c1cnn(-c2cc(C)nc3c(-c4ccccc4)cnn23)c1N,-4,3.6*,i,1.9,5
COCc1cc(=O)[nH]c(Nc2nc3ccc(C)cc3o2)n1,1,-0.34,+,0.92,4
CSc1nc(S(=O)(=O)c2ccc(C)cc2)c(Cl)s1,-3,-0.21,i,-0.052,3
CCOc1ccc(C(=O)NNC2CC(=O)N(Cc3ccc(Cl)cc3)C2=O)cc1OC (centres undefined),7,0.11,i,-0.62,3
COn1c(SCc2ccc(C)cc2C)nc2ccccc2c1=O,51*,-0.6,i,-1.2,41*
COc1ccc(NC(=S)NC(NC(=O)c2cccc(Cl)c2)C(Cl)(Cl)Cl)c([N+](=O)[O-])c1 (centres undefined),2,/,+,-0.19,6
COC(=O)c1cn(C(=O)OC)c2ccccc12,2,/,i,-0.67,4
CC1=CC2=NC(=O)/C(=C/c3cccs3)C(=N)N2O1,1,0.07,/,1.4,/
Cc1cc(C)n(-c2nc3ccccc3c(=O)n2OCC(=O)OCc2ccccc2)n1,-2,-1.1,+,-0.51,2
CCOc1cc(CNc2ccc3c(c2)OCCO3)cc(Br)c1OCC,120*,-1.8,i,0.7,13
O=C(c1cccc2cccc(O)c12)N1CCCCC1,3,-0.1,+,-0.98,2
COc1ccc(-c2[nH]ncc2CN(C)CC2CCCCO2)cc1F (centres undefined),1,0.03,+,0.035,/
Cc1noc(C)c1-c1nnc(-c2ccc(C(F)(F)F)cc2)o1,4,-0.07,/,0.28,/
CCN1C(=O)N(C(C)=O)C2C1N(C(C)=O)C(=O)N2C(C)=O (centres undefined),1,0.84,i,1.1,5
CCOCCn1c(SC(C)C(C)=O)nc2c1c(=O)[nH]c(=O)n2C (centres undefined),0,-0.38,/,-1.3,/
CCC(C)(C)c1ccc(OCCCC[n+]2ccc(C)cc2)c(C(C)(C)CC)c1,9,?,i,-3.6*,57
Cc1cc(Cn2ccnc2)c(C)cc1Cn1ccnc1,-1,-0.16,i,-0.35,43*
O=C(COc1ccc(NS(=O)(=O)c2ccc(F)cc2)cc1)N1CCOCC1,-2,/,i,0.45,2
O=C(Cc1ccc(-c2ccccc2)cc1)NCc1cccnc1,45,0.59,i,1.6,13*
CCOC(=O)c1cnc(SC)nc1Oc1cccc(NS(=O)(=O)c2ccc(C)cc2)c1,0,-0.51,+,-0.45,15
COc1ccc(NC(=O)c2nc[nH]c2C(=O)Nc2ccccc2C)cc1,80*,-0.3,i,0.077,54*
CCN(C(=O)COC(=O)/C=C/c1c(C)nn(-c2ccccc2)c1C)C1CCS(=O)(=O)C1 (centres undefined),0,-0.55,/,1.2,/
COc1cccc(NC(=O)c2ccc(NCCCN3CCC(C)CC3)c([N+](=O)[O-])c2)c1,0,/,i,0.34,2
SMILES,b-catenin transl,Insulin prom up,Autophagy HCS,Dynein transport,MT stabilize HCS
Cc1cccc(OCC(O)CN2C(C)(C)CC(O)CC2(C)C)c1 (centres undefined),-1,1.1,+,-0.71,4
N#CC(C#N)=C1C(=O)N(CCN2CCOCC2)c2ccccc21,0,-0.21,/,-1.9,/
COc1ccccc1-c1cc(C(=O)NCc2cccs2)no1,-1,-0.72,i,-0.25,2
C=CCn1c(SCc2nc3sc(C(=O)O)c(C)c3c(=O)[nH]2)nnc1-c1ccc(C(C)(C)C)cc1,-2,0.17,/,1.3,/
COc1ccc(Nc2nc(C)nc3sc4c(c23)CCC4)cc1O,2,-0.56,i,-0.12,21*
COc1ccccc1C(=O)NCC(=O)N/N=C/c1cccc(Cl)c1,/,0.4,i,-0.3,6
COC(=O)c1cnn(-c2nc(OC)cc(OC)n2)c1C,-4,0.18,i,-0.066,3
O=c1oc2ccccc2c(Nc2cc3ccccc3cc2O)c1[N+](=O)[O-],23,/,i,2.3,17*
COc1ccccc1Cn1cccc1C=O,2,0.03,+,-0.51,1
N#CC(c1nc2ccccc2nc1N1CCCC1)S(=O)(=O)c1ccccc1 (centres undefined),0,-0.16,i,0.32,4
COc1cc(/C=C2\CC/C(=C\c3cc(OC)c(OC)c(OC)c3)C2=O)cc(OC)c1OC,/,-0.26,i,0.076,5
O=S(=O)(Nc1nc(SCc2ccc(Cl)cc2)n[nH]1)c1ccccc1,0,0.3,/,2.4,/
CCOc1ccccc1NC(=O)c1cccc(NC(=O)c2ccco2)c1,72*,-0.89,+,-0.37,41*
CCS(=O)(=O)N1Cc2ccccc2CC1C(=O)Nc1ncc(C)s1 (centres undefined),0,-0.3,+,0.79,4
CCSc1ncnc2sc(C)c(C)c12,5,0.75,+,0.026,5
COc1ccc(CCc2nnc(CCC(=O)N(C)Cc3ccnc4ccccc34)o2)cc1,3,-1.7,i,-0.93,2
CCN(CC)c1ccc(-c2nn3c(-c4cccnc4)nnc3s2)cc1,6,2.7,i,-1.1,38*
CC(C(=O)OCc1nnc(-c2ccccc2)o1)N1C(=O)C2CCCCC2C1=O (centres undefined),-1,0.63,i,0.49,4
CCC(C)(C)NC(=O)C(c1cccnc1)N(C(=O)c1csnn1)c1ccccc1 (centres undefined),1,/,i,0.07,1
O=C(Cc1ccc(Cl)cc1)Nc1ccc2c(c1)C(=O)NC2=O,0,0.9,i,0.78,3
CC(/C=N/NC(=O)c1cc(-c2ccc(C)s2)[nH]n1)=C\c1ccccc1,1,-0.03,i,0.91,28*
COC(=O)c1cn(C(=O)c2ccccc2Cl)c2ccccc12,11,0.1,i,-0.47,18*
O=C1C(Nc2ccc(O)cc2)=C/C(=N/S(=O)(=O)c2cccs2)c2ccccc21,0,-4.4,+,-0.57,5
CCOc1ccc(/C(O)=C2/C(=O)C(=O)N(CCN(CC)CC)C2c2cccs2)cc1 (centres undefined),1,-0.17,/,-1.7,/
Cc1cnc(CN2CCCC(C(=O)c3ccc4c5c(cccc35)CC4)C2)[nH]1 (centres undefined),0,-0.24,+,1.3,2
SMILES,b-catenin transl,Insulin prom up,Autophagy HCS,Dynein transport,MT stabilize HCS
Cc1cc(N2CCN(C)CC2)nc2ccc(NC(=S)NCCN3CCc4ccccc4C3)cc12,-2,-4.3,+,1.7,3
CCOC(=O)c1nn(-c2cccc(OC)c2)c2nc(Nc3ccccc3)cc(=O)n12,/,0.55,+,0.6,2
O=C(NNc1cc(Cl)ccc1Cl)C1CCC1,1,0.08,/,-0.84,/
CSc1ccccc1C(=O)N1CCc2ccccc2C1,-1,-0.03,+,2.3,2
CCOc1ccc(C(CC(=O)O)NC(=O)C(Sc2ccccc2)c2ccccc2)cc1 (centres undefined),-2,/,i,-0.019,4
CCCCS/C(=C(/C#N)C(N)=O)c1cc2c([nH]1)CCCC2,4,0.95,i,-1.5,12*
